Calls of active or inactive are those of the source. No cut-off for these calls is given here.
Key:
A 172 [1] = test: Cytotoxicity against A-172 glioblastomas using MTT colorimetric assay; type: functional, cell-based; conditions: Homo sapiens
Method in brief: (§1)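 Human tumour lines from ATCC were grown at 37 °C in sealed dishes in MEM with 5% FCS. Cells were seeded at 40000 cells/mL in 96-well plates and left 24 h to plate. Each drug was then tested at six concentrations from 10^-5 to 10^-9 M. Growth was read by colorimetric MTT assay.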

J82 [2] = test: Cytotoxicity against J82 bladder cell lines using MTT colorimetric assay; type: functional, cell-based; conditions: Homo sapiens; method in brief: as §1
U-87 MG [3] = test: Cytotoxicity against U-87 MG glioblastomas using MTT colorimetric assay; type: functional, cell-based, U-87MG ATCC; conditions: Homo sapiens; method in brief: as §1
T47D [4] = test: Cytotoxicity against Breast cancer cell line T-47D using MTT colorimetric assay; type: functional, cell-based; conditions: Homo sapiens; method in brief: as §1
HCT-15 [5] = test: Cytotoxicity against HCT-15 colon cell line using MTT colorimetric assay; type: functional, cell-based; conditions: Homo sapiens; method in brief: as §1
LoVo [6] = test: Cytotoxicity measured on LoVo colon cell line using MTT colorimetric assay; type: functional, cell-based; conditions: Homo sapiens; method in brief: as §1
T-24 [7] = test: Cytotoxicity against T24 bladder cell lines using MTT colorimetric assay; type: functional, cell-based; conditions: Homo sapiens; method in brief: as §1
Mus musculus [8] = test: Evaluated in vivo for maximum tolerated dose (MTD/2) with Doxorubicin (DOX) using MXT mouse mammary adenocarcinoma model; type: functional
Method in brief: (§2)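 MXT-HS hormone-sensitive mammary adenocarcinoma maintained by monthly s.c. transplantation in 6-week-old female B6D2F1 mice. Doses are set as fractions of the MTD. Drugs given i.p.; ETO and DOX 9 times, the quinolone 20 times. Nine mice per group. Tumor area (mm2) is the product of the two largest perpendicular caliper diameters, measured weekly. Mean ± SEM; Mann-Whitney test.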

Mus musculus [9] = test: Evaluated in vivo for maximum tolerated dose (MTD/4) with Doxorubicin (DOX) using MXT mouse mammary adenocarcinoma model; type: functional; method in brief: as §2
U373 MG [10] = test: Cytotoxicity against U-373 MG glioblastomas using MTT colorimetric assay; type: functional, cell-based, U-373MG ATCC; conditions: Homo sapiens; method in brief: as §1
PC-3 [11] = test: Cytotoxicity against prostate cell line PC-3 using MTT colorimetric assay; type: functional, cell-based; conditions: Homo sapiens; method in brief: as §1
A549 [12] = test: Cytotoxicity against A549 nonsmall lung cell line using MTT colorimetric assay; type: functional, cell-based; conditions: Homo sapiens; method in brief: as §1
[13] = Evaluated in vivo for maximum tolerated dose and found to be nontoxic; type: ADME, organism-based
A-427 [14] = test: Cytotoxicity against A-427 nonsmall lung cell line using MTT colorimetric assay; type: functional, cell-based; conditions: Homo sapiens; method in brief: as §1
Mus musculus [15] = test: Evaluated in vivo for maximum tolerated dose (MTD/4) using MXT mouse mammary adenocarcinoma model
MCF7 [16] = test: Cytotoxicity against Breast cancer cell line MCF-7 using MTT colorimetric assay; type: functional, cell-based; conditions: Homo sapiens; method in brief: as §1
J82 [17] = test: (§3) Cytotoxicity against J82 bladder cell lines using MTT colorimetric assay; NE is no effect at 1x 10 E-5; type: functional, cell-based, Homo sapiens; method in brief: as §1
HCT-15 [18] = test: (§4) Cytotoxicity against HCT-15 colon cell line using MTT colorimetric assay; NE is no effect at 1x 10 E-5; type: functional, cell-based, Homo sapiens; method in brief: as §1
T47D [19] = test: (§5) Cytotoxicity against Breast cancer cell line T-47D using MTT colorimetric assay; NE is no effect at 1x 10 E-5; type: functional, cell-based, Homo sapiens; method in brief: as §1
MCF7 [20] = test: (§6) Cytotoxicity against Breast cancer cell line MCF-7 using MTT colorimetric assay; NE is no effect at 1x 10 E-5; type: functional, cell-based, Homo sapiens; method in brief: as §1
T-24 [21] = test: (§7) Cytotoxicity against T24 bladder cell lines using MTT colorimetric assay; NE is no effect at 1x 10 E-5; type: functional, cell-based, Homo sapiens; method in brief: as §1
A 172 [22] = test: (§8) Cytotoxicity against A-172 glioblastomas using MTT colorimetric assay; NE is no effect at 1x 10 E-5; type: functional, cell-based, Homo sapiens; method in brief: as §1
A549 [23] = test: (§9) Cytotoxicity against A549 nonsmall lung cell line using MTT colorimetric assay; NE is no effect at 1x 10 E-5; type: functional, cell-based, Homo sapiens; method in brief: as §1
U373 MG [24] = test: (§10) Cytotoxicity against U-373 MG glioblastomas using MTT colorimetric assay; NE is no effect at 1x 10 E-5; type: functional, cell-based, Homo sapiens; conditions: u-373mg atcc; method in brief: as §1
U-87 MG [25] = test: (§11) Cytotoxicity against U-87 MG glioblastomas using MTT colorimetric assay; NE is no effect at 1x 10 E-5; type: functional, cell-based, Homo sapiens; conditions: u-87mg atcc; method in brief: as §1
PC-3 [26] = test: (§12) Cytotoxicity against prostate cell line PC-3 using MTT colorimetric assay; NE is no effect at 1x 10 E-5; type: functional, cell-based, Homo sapiens; method in brief: as §1
A-427 [27] = test: (§13) Cytotoxicity against A-427 nonsmall lung cell line using MTT colorimetric assay; NE is no effect at 1x 10 E-5; type: functional, cell-based, Homo sapiens; method in brief: as §1
LoVo [28] = test: (§14) Cytotoxicity against LoVo colon cell line using MTT colorimetric assay; NE is no effect at 1x 10 E-5; type: functional, cell-based, Homo sapiens; method in brief: as §1
MCF7 [29] = test: as §6; type: functional, cell-based; conditions: Homo sapiens; method in brief: as §1
J82 [30] = test: as §3; type: functional, cell-based; conditions: Homo sapiens; method in brief: as §1
T47D [31] = test: as §5; type: functional, cell-based; conditions: Homo sapiens; method in brief: as §1
U373 MG [32] = test: as §10; type: functional, cell-based; conditions: Homo sapiens; U-373MG ATCC; method in brief: as §1
A 172 [33] = test: as §8; type: functional, cell-based; conditions: Homo sapiens; method in brief: as §1
LoVo [34] = test: as §14; type: functional, cell-based; conditions: Homo sapiens; method in brief: as §1
A549 [35] = test: as §9; type: functional, cell-based; conditions: Homo sapiens; method in brief: as §1
A-427 [36] = test: as §13; type: functional, cell-based; conditions: Homo sapiens; method in brief: as §1
PC-3 [37] = test: as §12; type: functional, cell-based; conditions: Homo sapiens; method in brief: as §1
HCT-15 [38] = test: as §4; type: functional, cell-based; conditions: Homo sapiens; method in brief: as §1
U-87 MG [39] = test: as §11; type: functional, cell-based; conditions: Homo sapiens; U-87MG ATCC; method in brief: as §1
T-24 [40] = test: as §7; type: functional, cell-based; conditions: Homo sapiens; method in brief: as §1
HCT-15 [41] = test: Cytotoxicity against HCT-15 colon cell line using MTT colorimetric assay at 1x 10 E-5; type: functional, cell-based; conditions: Homo sapiens; method in brief: as §1
Mus musculus [42] = test: Evaluated in vivo for maximum tolerated dose (MTD/4) using MXT mouse mammary adenocarcinoma model; remark: listed apart in the source
Mus musculus [43] = test: Evaluated in vivo for maximum tolerated dose (MTD/16) using MXT mouse mammary adenocarcinoma model ( ineffective); type: ADME, organism-based; method in brief: as §2
Mus musculus [44] = test: Evaluated in vivo for maximum tolerated dose (MTD/2) using MXT mouse mammary adenocarcinoma model ( highly toxic)
Mus musculus [45] = test: Evaluated in vivo for maximum tolerated dose (MTD/8) using MXT mouse mammary adenocarcinoma model

COc1ccc(-c2cc3c(OC)cc(OC)cc3n(CCc3nnn[nH]3)c2=O)cc1 showed an IC50 (A 172 [1]) of over 10 µM, an IC50 (J82 [2]) of over 10 µM and an IC50 (U-87 MG [3]) of over 10 µM. It also gave an IC50 (T47D [4]) of over 10 µM, an IC50 (HCT-15 [5]) of over 10 µM and an IC50 (LoVo [6]) of over 10 µM. For the same molecule, the IC50 (T-24 [7]) was over 10 µM, the MTD/2 (Mus musculus [8]) was 80 mg/kg and the MTD/4 (Mus musculus [9]) was 40 mg/kg. For the same molecule, the IC50 (U373 MG [10]) was over 10 µM, the IC50 (PC-3 [11]) was over 10 µM and the IC50 (A549 [12]) was over 10 µM. The MTD [13] was 160 mg/kg, the IC50 (A-427 [14]) was over 10 µM and the MTD/8 (Mus musculus [15]) was 20 mg/kg. It also gave an IC50 (MCF7 [16]) of over 10 µM.

For COc1ccc(-c2cc3c(OC)cc(OC)cc3n(CCCN(C)C)c2=O)cc1, the IC50 (J82 [17]) was “No effect”, the IC50 (HCT-15 [18]) was “No effect” and the IC50 (T47D [19]) was “No effect”. For the same molecule, the IC50 (MCF7 [20]) was “No effect”, the IC50 (T-24 [21]) was “No effect” and the IC50 (A 172 [22]) was “No effect”. The IC50 (A549 [23]) was “No effect”, the IC50 (U373 MG [24]) was “No effect” and the MTD [13] was 160 mg/kg. The IC50 (U-87 MG [25]) was “No effect”, the IC50 (PC-3 [26]) was “No effect” and the IC50 (A-427 [27]) was “No effect”. For the same molecule, the IC50 (LoVo [28]) was “No effect”.

In the case of COc1ccc(-c2cc3c(OC)cc(OC)cc3nc2S)cc1, the Cytotoxicity (MCF7 [29]) is reported as “inactive”, the Cytotoxicity (J82 [30]) is reported as “inactive” and the Cytotoxicity (T47D [31]) is reported as “inactive”. For the same molecule, the Cytotoxicity (U373 MG [32]) was “inactive”, the Cytotoxicity (A 172 [33]) was “inactive” and the Cytotoxicity (LoVo [34]) was “inactive”. For the same molecule, the Cytotoxicity (A549 [35]) was “inactive”, the Cytotoxicity (A-427 [36]) was “inactive” and the Cytotoxicity (PC-3 [37]) was “inactive”. For the same molecule, the MTD [13] was 160 mg/kg, the Cytotoxicity (HCT-15 [38]) was “inactive” and the Cytotoxicity (U-87 MG [39]) was “inactive”. The Cytotoxicity (T-24 [40]) was “inactive”.

For COC(=O)CCn1c(=O)c(-c2ccc(OC)cc2)cc2c(OC)cc(OC)cc21, the IC50 (A 172 [1]) was over 10 µM, the IC50 (J82 [2]) was over 10 µM and the IC50 (U-87 MG [3]) was over 10 µM. The IC50 (T47D [4]) was over 10 µM, the IC50 (LoVo [6]) was over 10 µM and the IC50 (T-24 [7]) was over 10 µM. For the same molecule, the IC50 (U373 MG [10]) was over 10 µM, the IC50 (PC-3 [11]) was over 10 µM and the IC50 (A549 [12]) was over 10 µM. The MTD [13] was 160 mg/kg, the IC50 (A-427 [14]) was over 10 µM and the IC50 (HCT-15 [41]) was over 10 µM. For the same molecule, the IC50 (MCF7 [16]) was over 10 µM.

In the case of COc1cc([C@@H]2c3cc4c(cc3[C@@H](O[C@@H]3O[C@@H]5CO[C@@H](C)O[C@H]5[C@H](O)[C@H]3O)[C@H]3COC(=O)[C@H]23)OCO4)cc(OC)c1O [ETOPOSIDE], the MTD/4 (Mus musculus [42]) is reported as 20 mg/kg, the MTD/16 (Mus musculus [43]) is reported as 5 mg/kg and the MTD/2 (Mus musculus [44]) is reported as 40 mg/kg. The MTD/8 (Mus musculus [45]) was 10 mg/kg.
